Measurements taken from ChEMBL document CHEMBL1122613, “A water-soluble cholesteryl-containing trisgalactoside: synthesis, properties, and use in directing lipid-containing particles to the liver” (J Med Chem, 1984).

Key:
[1] = [125I]- uptake in liver after perfusion on administration of 0.05 nmol of compound/ug of [125I]- LDL protein; assay type: ADME, tissue-based; conditions: rat
[2] = [125I]- uptake in liver after perfusion on administration of 0.65 nmol of compound/ug of [125I]- LDL protein in rats preinjected with Glc-N-Ac 110 mg; assay type: ADME, tissue-based; conditions: rat, in vivo
Summary of the method: (§1)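 110 mg 2-acetamido-2-deoxygalacto- or -glucopyranose was injected iv 1 min before the 125I-LDL, which had been preincubated 10 min at room temperature with compound (13 μg per 20 μg LDL-protein). Rats were pentobarbital-anesthetized males. Blood was taken at 10 min, and the liver was perfused with Ca2+-free Hanks and excised. Samples were γ-counted; blood totals assume 4 mL serum/100 g body weight; values are % injected dose.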

[3] = [125I]- uptake in liver after perfusion on administration of 0.65 nmol of compound/ug of [125I]- LDL protein in rats preinjected with Gal-N-Ac 110 mg; assay type: ADME, tissue-based; conditions: rat, in vivo; summary of the method: as §1
Rattus norvegicus [4] = experiment: Amount of [125I]- remaining in blood 10 min after administration of 0.65 nmol of compound/ug of [125I]- LDL protein; assay type: ADME, organism-based
Summary of the method: (§2)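 Human LDL (d 1.019–1.063) was labeled with 125I. 20 μg LDL-protein was mixed with 0, 5 or 13 μg compound in water for 10 min at room temperature, then given iv to pentobarbital-anesthetized male rats. At 10 min, blood was taken by aortic puncture and the liver perfused via the portal vein (Ca2+-free Hanks, 14 mL/min, 8 min), then excised. Samples were γ-counted; results are % injected dose.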

Rattus norvegicus [5] = experiment: Amount of [125I]- remaining in blood 10 min after administration of 0.65 nmol of compound/ug of [125I]- LDL protein in rat preinjected with Glc-N-Ac 110 mg; assay type: ADME, organism-based; conditions: in vivo; summary of the method: as §1
[6] = 14C uptake in liver after perfusion on administration of 0 mol of [14C]- sucrose containing liposomes with compound; assay type: ADME; conditions: rat
[7] = [125I]- uptake in liver after perfusion on administration of 0.65 nmol of compound/ug of [125I]- LDL protein; assay type: ADME, tissue-based; conditions: rat; summary of the method: as §2
Rattus norvegicus [8] = experiment: Amount of [125I]- remaining in blood 10 min after administration of 0.05 nmol of compound/ug of [125I]- LDL protein; assay type: ADME, organism-based
[9] = [125I]- uptake in liver after perfusion on administration of 0 nmol of compound/ug of [125I]- LDL protein; assay type: ADME, tissue-based; conditions: rat; summary of the method: as §2
Rattus norvegicus [10] = species: Rattus norvegicus; experiment: Amount of 14C remaining in blood 120 min after injection of 0 mol of [14C]- sucrose containing liposomes with compound; assay type: ADME, organism-based; conditions: 2 h
Rattus norvegicus [11] = experiment: Amount of [125I]- remaining in blood 10 min after administration of 0.65 nmol of compound/ug of [125I]- LDL protein in rats preinjected with Gal-N-Ac 110 mg; assay type: ADME, organism-based; conditions: in vivo; summary of the method: as §1
[12] = [125I]- uptake in liver after perfusion on administration of 0.25 nmol of compound/ug of [125I]- LDL protein; assay type: ADME, tissue-based; conditions: rat; summary of the method: as §2
Rattus norvegicus [13] = experiment: Amount of [125I]- remaining in blood 10 min after administration of 0 nmol of compound/ug of [125I]- LDL protein; assay type: ADME, organism-based; summary of the method: as §2
[14] = 14C uptake in liver after perfusion on administration of 0.1 mol of [14C]- sucrose containing liposomes with compound; assay type: ADME; conditions: rat
Rattus norvegicus [15] = species: Rattus norvegicus; experiment: Amount of 14C remaining in blood 120 min after injection of 0.1 mol of [14C]- sucrose containing liposomes with compound; assay type: ADME, organism-based; conditions: 2 h
Rattus norvegicus [16] = experiment: Amount of [125I]- remaining in blood 10 min after administration of 0.25 nmol of compound/ug of [125I]- LDL protein; assay type: ADME, organism-based; summary of the method: as §2

CC(C)CCC[C@@H](C)[C@H]1CC[C@H]2[C@@H]3CC=C4C[C@@H](OC(=O)CCC(=O)NCC(=O)NC(CO[C@@H]5O[C@H](CO)[C@H](O)[C@H](O)[C@H]5O)(CO[C@@H]5O[C@H](CO)[C@H](O)[C@H](O)[C@H]5O)CO[C@@H]5O[C@H](CO)[C@H](O)[C@H](O)[C@H]5O)CC[C@]4(C)[C@H]3CC[C@]12C gave an Activity [1] of 2%, an Activity [2] of 39% and an Activity [3] of 3.2%. It also gave an Activity (Rattus norvegicus [4]) of 23%, an Activity (Rattus norvegicus [5]) of 27% and an Activity [6] of 3%. The Activity [7] was 41%, the Activity (Rattus norvegicus [8]) was 96% and the Activity [9] was 1.9%. It also gave an Activity (Rattus norvegicus [10]) of 82%, an Activity (Rattus norvegicus [11]) of 94% and an Activity [12] of 33%. The Activity (Rattus norvegicus [13]) was 97%, the Activity [14] was 48% and the Activity (Rattus norvegicus [15]) was 48%. The Activity (Rattus norvegicus [16]) was 57%.
